These results are taken from BindingDB's records for doi:10.1021/jm049090z (The Bristol-Myers Squibb Pharmaceutical Research Institute, 2005).

The structures appear in SMILES notation.

The experiment addresses T1, DNA topoisomerase 1 (Homo sapiens, UniProt P11387).
T1 sequence (P11387 whole entry): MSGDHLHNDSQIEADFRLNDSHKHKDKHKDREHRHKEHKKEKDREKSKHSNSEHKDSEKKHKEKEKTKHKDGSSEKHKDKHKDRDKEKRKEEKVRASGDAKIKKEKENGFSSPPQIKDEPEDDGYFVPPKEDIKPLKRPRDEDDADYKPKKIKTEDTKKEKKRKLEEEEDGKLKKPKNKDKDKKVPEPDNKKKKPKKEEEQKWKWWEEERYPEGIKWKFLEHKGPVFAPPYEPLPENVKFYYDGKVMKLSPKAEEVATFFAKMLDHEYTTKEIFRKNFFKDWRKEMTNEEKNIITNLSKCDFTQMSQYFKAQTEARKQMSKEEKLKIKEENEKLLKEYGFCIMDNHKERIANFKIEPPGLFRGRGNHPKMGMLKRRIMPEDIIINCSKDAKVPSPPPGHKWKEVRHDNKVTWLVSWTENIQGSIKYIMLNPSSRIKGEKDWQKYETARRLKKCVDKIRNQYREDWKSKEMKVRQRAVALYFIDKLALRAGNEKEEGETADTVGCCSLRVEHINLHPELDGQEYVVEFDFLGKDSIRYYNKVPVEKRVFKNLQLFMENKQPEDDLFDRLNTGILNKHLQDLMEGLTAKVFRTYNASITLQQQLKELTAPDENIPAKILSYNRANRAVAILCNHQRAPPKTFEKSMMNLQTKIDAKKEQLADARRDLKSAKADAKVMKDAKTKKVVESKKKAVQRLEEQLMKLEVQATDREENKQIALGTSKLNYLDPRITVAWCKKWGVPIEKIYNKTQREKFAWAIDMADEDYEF
The experiment is described as follows: Topoisomerase I activity for single-strand breaks in the DNA substrate. The procedure, abridged: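 Topo I-mediated DNA cleavage assay using covalently closed, supercoiled phage PM2 DNA as substrate; read-out is induction of single-strand breaks.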
Turning to `O=C1NC(=O)c2c1c1c3cc(F)c(F)cc3sc1c1c2c2cc(F)c(F)cc2n1C1OC(CO)C(F)(F)C(O)C1O` (centres undefined) [13-(5,5-difluoro-3,4-dihydroxy-6-hydroxymethyltetrahydro-2H-2-pyranyl)-2,3,9,10-tetrafluoro-5,6,7,13-tetrahydrobenzo[4,5]thieno[2,3-a]pyrrolo[4,3-c]carbazole-5,7-dione], the concentration giving a half-maximal response (EC50) was found to be 80 nM. The molecule `O=C1NC(=O)c2c1c1c3cc(F)ccc3[nH]c1c1c2c2cc(F)ccc2n1C1OC(CF)[C@@H](O)C(O)C1O` (some centres undefined) [Name not given] displayed a half-maximal effective concentration (EC50) of 704 nM. Under `O=C1NC(=O)c2c1c1c3cc(F)c(F)cc3[nH]c1c1c2c2cc(F)c(F)cc2n1C1OC(CF)C(O)C(O)C1O` (centres undefined) [2,3,9,10-tetrafluoro-12-(6-fluoromethyl-3,4,5-trihydroxytetrahydro-2H-2-pyranyl)-6,7,12,13-tetrahydro-5H-indolo[2,3-a]pyrrolo[3,4-c]carbazole-5,7-dione] stands 480 nM; under `O=C1NC(=O)c2c1c1c3cc(F)c(F)cc3sc1c1c2c2cc(F)c(F)cc2n1C1OC(CF)C(O)C(O)C1O` (centres undefined) [2,3,9,10-tetrafluoro-13-(6-fluoromethyl-3,4,5-trihydroxytetrahydro-2H-2-pyranyl)-5,6,7,13-tetrahydrobenzo[4,5]thieno[2,3-a]pyrrolo[4,3-c]carbazole-5,7-dione], 240 nM.

For orientation: EC50 means the concentration needed to bring the measured effect to its halfway point. A low value points to an effect from little substance.
